# Experimental data of several laboratories.
# KCNH2: Voltage-gated inwardly rectifying potassium channel KCNH2 (KCNH2, Homo sapiens, UniProt Q12809)
# UGT2B7: UDP-glucuronosyltransferase 2B7 (UGT2B7, Homo sapiens, UniProt P16662)
Structure (SMILES),target,assay,system,setting,endpoint,value
CN1CCN(Cc2ccc(NC(=O)c3cncc(C#Cc4cnc(N)c5ncccc45)c3)cc2C(F)(F)F)CC1,KCNH2,"ion current, inhibitor",,,IC50,> 30000 nM
CCc1cccc(C(=O)Nc2cc(C)nn2-c2nc(CC)cc(=O)[nH]2)c1,KCNH2,"ligand displacement, radioligand",,10 µM,inhibition,0%
C=C1CCC2C(C)(CO)C(=O)CCC2(C)C1C=CC1=CCOC1=O (stereo not drawn),UGT2B7,"enzyme activity, inhibitor",,100 µM,inhibition,90%
COc1ccc(CCC2CCCC(CCc3ccc(OC)cc3)N2C[C@@H](O)CO)cc1 (stereo in doubt),KCNH2,"ion current, inhibitor, patch clamp",,,IC50,~70 nM
CC(C)N1CCC[C@H]1CNC(=O)c1cn(C2CCCC2)c(=O)c2c1c1ccccc1n2C,KCNH2,"ligand displacement, radioligand",,10 µM,inhibition,39%
Clc1ccc2c(C3CCN(CCc4c[nH]c5ccccc45)CC3)c[nH]c2c1,KCNH2,"ligand displacement, radioligand",,10 µM,inhibition,99%
O=c1ccc2ccccc2o1,KCNH2,"ligand displacement, radioligand",,"10 µM, cell membranes",inhibition,-13.1%
C=C1CC[C@@H]2[C@](C)(CO)[C@H](O)CC[C@@]2(C)[C@@H]1/C=C/C1=CCOC1=O,UGT2B7,"enzyme activity, inhibitor",,100 µM,inhibition,80%
O=C(O)C(F)(F)C(F)(F)C(F)(F)C(F)(F)C(F)(F)C(F)(F)C(F)(F)F,"Solute carrier organic anion transporter family member 2B1 (SLCO2B1, Homo sapiens, UniProt O94956)","transporter uptake, substrate",CHO,"1 min, pH 7.4",Km,149 µM
